Tested on: MDA-MB-435
Test: Growth inhibition of human MDA-MB-435 cells at 10 uM after 48 hrs by sulforhodamine B assay
Type: functional
Conditions: MDA-MB-435, 48 h, read-out: GI
In short: (§1)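 Single-dose screen at 10 µM across the NCI 60 panel. Cells in RPMI 1640 with 5% FBS and 2 mM L-glutamine, plated at 5000–40,000/well and preincubated 24 h at 37 °C, 5% CO2. Drug in DMSO, 48 h exposure. Fixed with TCA, stained with SRB, A515 read. Percent growth is taken relative to untreated control, and inhibition is 100 minus growth.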
Work on O=S(=O)(Nc1ccccn1)c1ccc2nc(-c3ccccc3)c(-c3ccccc3)nc2c1 yielded an inhibition of growth at 10 µM of 54.2%.

Tested on: not listed separately
Test: Growth inhibition of human EKVX cells at 10 uM after 48 hrs by sulforhodamine B assay
Type: functional
Conditions: read-out: GI
In short: (§2)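 NCI-60 one-dose primary screen at a single 10 µM concentration. Cells in RPMI 1640 with 5% FBS, preincubated 24 h at 37 °C, 5% CO2. Drug exposure 48 h, then TCA fixation, SRB staining and absorbance at 515 nm. Percent growth calculated against time-zero and untreated control wells, then converted to percent growth inhibition.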
With O=S(=O)(Nc1ccccn1)c1ccc2nc(-c3ccccc3)c(-c3ccccc3)nc2c1 the inhibition of growth at 10 µM was 80.8%.

Tested on: U-251
Test: Growth inhibition of human U251 cells at 10 uM after 48 hrs by sulforhodamine B assay
Type: functional
Conditions: U-251, 48 h, read-out: GI
In short: as §1
O=S(=O)(Nc1ccccn1)c1ccc2nc(-c3ccccc3)c(-c3ccccc3)nc2c1 showed an inhibition of growth at 10 µM of 56.5%.

Tested on: NCI-H522
Test: Growth inhibition of human NCI-H522 cells at 10 uM after 48 hrs by sulforhodamine B assay
Type: functional
Conditions: NCI-H522, 48 h, read-out: GI
In short: as §1
In the case of O=S(=O)(Nc1ccccn1)c1ccc2nc(-c3ccccc3)c(-c3ccccc3)nc2c1, the inhibition of growth at 10 µM is reported as 65.6%.

Tested on: NCI-H322M
Test: Growth inhibition of human NCI-H322M cells at 10 uM after 48 hrs by sulforhodamine B assay
Type: functional
Conditions: read-out: GI
In short: as §1
With O=S(=O)(Nc1ccccn1)c1ccc2nc(-c3ccccc3)c(-c3ccccc3)nc2c1 the inhibition of growth at 10 µM was 59.4%.

Tested on: MOLT-4
Test: Growth inhibition of human MOLT4 cells at 10 uM after 48 hrs by sulforhodamine B assay
Type: functional
Conditions: MOLT-4, 48 h, read-out: GI
In short: as §1
For O=S(=O)(Nc1ccccn1)c1ccc2nc(-c3ccccc3)c(-c3ccccc3)nc2c1, the inhibition of growth at 10 µM was 86.8%.

Tested on: MDA-MB-468
Test: Growth inhibition of human MDA-MB-468 cells at 10 uM after 48 hrs by sulforhodamine B assay
Type: functional
Conditions: MDA-MB-468, 48 h, read-out: GI
In short: as §1
In the case of O=S(=O)(Nc1ccccn1)c1ccc2nc(-c3ccccc3)c(-c3ccccc3)nc2c1, the inhibition of growth at 10 µM is reported as -4.67%.

Tested on: SK-OV-3
Test: Growth inhibition of human SKOV3 cells at 10 uM after 48 hrs by sulforhodamine B assay
Type: functional
Conditions: SK-OV-3, 48 h, read-out: GI
In short: as §1
O=S(=O)(Nc1ccccn1)c1ccc2nc(-c3ccccc3)c(-c3ccccc3)nc2c1 gave an inhibition of growth at 10 µM of 44.9%.

Tested on: not listed separately
Test: Growth inhibition of human Hs 578T cells at 10 uM after 48 hrs by sulforhodamine B assay
Type: functional
Conditions: read-out: GI
In short: as §2
For O=S(=O)(Nc1ccccn1)c1ccc2nc(-c3ccccc3)c(-c3ccccc3)nc2c1, the inhibition of growth at 10 µM was 76.3%.

Tested on: UACC-257
Test: Growth inhibition of human UACC257 cells at 10 uM after 48 hrs by sulforhodamine B assay
Type: functional
Conditions: UACC-257, 48 h, read-out: GI
In short: as §1
Molecule O=S(=O)(Nc1ccccn1)c1ccc2nc(-c3ccccc3)c(-c3ccccc3)nc2c1 has an inhibition of growth at 10 µM of 42.5%.

Tested on: NCI-H226
Test: Growth inhibition of human NCI-H226 cells at 10 uM after 48 hrs by sulforhodamine B assay
Type: functional
Conditions: NCI-H226, 48 h, read-out: GI
In short: as §1
Work on O=S(=O)(Nc1ccccn1)c1ccc2nc(-c3ccccc3)c(-c3ccccc3)nc2c1 yielded an inhibition of growth at 10 µM of -1.38%.

Tested on: HCT-116
Test: Growth inhibition of human HCT116 cells at 10 uM after 48 hrs by sulforhodamine B assay
Type: functional
Conditions: HCT-116, 48 h, read-out: GI
In short: as §2
In the case of O=S(=O)(Nc1ccccn1)c1ccc2nc(-c3ccccc3)c(-c3ccccc3)nc2c1, the inhibition of growth at 10 µM is reported as 72.1%.

Tested on: K562
Test: Growth inhibition of human K562 cells at 10 uM after 48 hrs by sulforhodamine B assay
Type: functional
Conditions: K562, 48 h, read-out: GI
In short: as §1
Work on O=S(=O)(Nc1ccccn1)c1ccc2nc(-c3ccccc3)c(-c3ccccc3)nc2c1 yielded an inhibition of growth at 10 µM of 64.4%.

Tested on: SK-MEL-28
Test: Growth inhibition of human SK-MEL-28 cells at 10 uM after 48 hrs by sulforhodamine B assay
Type: functional
Conditions: SK-MEL-28, 48 h, read-out: GI
In short: as §1
With O=S(=O)(Nc1ccccn1)c1ccc2nc(-c3ccccc3)c(-c3ccccc3)nc2c1 the inhibition of growth at 10 µM was 30.3%.

Tested on: M14
Test: Growth inhibition of human M14 cells at 10 uM after 48 hrs by sulforhodamine B assay
Type: functional
Conditions: M14, 48 h, read-out: GI
In short: as §1
O=S(=O)(Nc1ccccn1)c1ccc2nc(-c3ccccc3)c(-c3ccccc3)nc2c1 gave an inhibition of growth at 10 µM of 62.8%.

Tested on: 786-0
Test: Growth inhibition of human 786-0 cells at 10 uM after 48 hrs by sulforhodamine B assay
Type: functional
Conditions: 786-0, 48 h, read-out: GI
In short: (§3)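 Single-dose NCI-60 prescreen at 10 µM for 48 h at 37 °C and 5% CO2, using cells grown in RPMI 1640 with 5% FBS and 2 mM glutamine. Protein was measured by SRB after TCA fixation: 10% final for adherent lines, 16% for suspension lines. Absorbance was read at 515 nm. Percent growth inhibition was obtained by subtracting percent growth from 100.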
With O=S(=O)(Nc1ccccn1)c1ccc2nc(-c3ccccc3)c(-c3ccccc3)nc2c1 the inhibition of growth at 10 µM was 99.2%.

Tested on: HL-60(TB)
Test: Growth inhibition of human HL-60(TB) cells at 10 uM after 48 hrs by sulforhodamine B assay
Type: functional
Conditions: HL-60, 48 h, read-out: GI
In short: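 Single-dose NCI-60 primary screen at 10 µM, 48 h exposure, SRB read-out. Growth percentage of treated versus untreated cells was recorded and given as percent inhibition by subtraction.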
O=S(=O)(Nc1ccccn1)c1ccc2nc(-c3ccccc3)c(-c3ccccc3)nc2c1 showed an inhibition of growth at 10 µM of 80.7%.

Tested on: SF-295
Test: Growth inhibition of human SF295 cells at 10 uM after 48 hrs by sulforhodamine B assay
Type: functional
Conditions: SF-295, 48 h, read-out: GI
In short: as §1
Molecule O=S(=O)(Nc1ccccn1)c1ccc2nc(-c3ccccc3)c(-c3ccccc3)nc2c1 has an inhibition of growth at 10 µM of 76.8%.

Tested on: IGROV-1
Test: Growth inhibition of human IGROV1 cells at 10 uM after 48 hrs by sulforhodamine B assay
Type: functional
Conditions: IGROV-1, 48 h, read-out: GI
In short: as §1
O=S(=O)(Nc1ccccn1)c1ccc2nc(-c3ccccc3)c(-c3ccccc3)nc2c1 gave an inhibition of growth at 10 µM of 31.8%.

Tested on: SW-620
Test: Growth inhibition of human SW620 cells at 10 uM after 48 hrs by sulforhodamine B assay
Type: functional
Conditions: SW-620, 48 h, read-out: GI
In short: as §1
With O=S(=O)(Nc1ccccn1)c1ccc2nc(-c3ccccc3)c(-c3ccccc3)nc2c1 the inhibition of growth at 10 µM was 47.9%.

Tested on: SNB-75
Test: Growth inhibition of human SNB75 cells at 10 uM after 48 hrs by sulforhodamine B assay
Type: functional
Conditions: SNB-75, 48 h, read-out: GI
In short: as §1
For O=S(=O)(Nc1ccccn1)c1ccc2nc(-c3ccccc3)c(-c3ccccc3)nc2c1, the inhibition of growth at 10 µM was 61.8%.

Tested on: RXF 393
Test: Growth inhibition of human RXF393 cells at 10 uM after 48 hrs by sulforhodamine B assay
Type: functional
Conditions: RXF 393, 48 h, read-out: GI
In short: as §1
O=S(=O)(Nc1ccccn1)c1ccc2nc(-c3ccccc3)c(-c3ccccc3)nc2c1 gave an inhibition of growth at 10 µM of -40.4%.

Tested on: COLO 205
Test: Growth inhibition of human COLO205 cells at 10 uM after 48 hrs by sulforhodamine B assay
Type: functional
Conditions: COLO 205, 48 h, read-out: GI
In short: as §3
O=S(=O)(Nc1ccccn1)c1ccc2nc(-c3ccccc3)c(-c3ccccc3)nc2c1 showed an inhibition of growth at 10 µM of 54.2%.

Tested on: not listed separately
Test: Oral bioavailability in human
Type: ADME, organism-based
Conditions: in silico prediction
Molecule O=S(=O)(Nc1ccccn1)c1ccc2nc(-c3ccccc3)c(-c3ccccc3)nc2c1 has a bioavailability of 100%.

Tested on: A549
Test: Growth inhibition of human A549/ATCC cells at 10 uM after 48 hrs by sulforhodamine B assay
Type: functional
Conditions: A549, 48 h, read-out: GI
In short: as §3
Work on O=S(=O)(Nc1ccccn1)c1ccc2nc(-c3ccccc3)c(-c3ccccc3)nc2c1 yielded an inhibition of growth at 10 µM of 54.7%.

Tested on: OVCAR-4
Test: Growth inhibition of human OVCAR4 cells at 10 uM after 48 hrs by sulforhodamine B assay
Type: functional
Conditions: OVCAR-4, 48 h, read-out: GI
In short: as §1
O=S(=O)(Nc1ccccn1)c1ccc2nc(-c3ccccc3)c(-c3ccccc3)nc2c1 showed an inhibition of growth at 10 µM of 40.1%.

Tested on: TK-10
Test: Growth inhibition of human TK10 cells at 10 uM after 48 hrs by sulforhodamine B assay
Type: functional
Conditions: TK-10, 48 h, read-out: GI
In short: as §1
In the case of O=S(=O)(Nc1ccccn1)c1ccc2nc(-c3ccccc3)c(-c3ccccc3)nc2c1, the inhibition of growth at 10 µM is reported as 30.2%.

Tested on: SNB-19
Test: Growth inhibition of human SNB19 cells at 10 uM after 48 hrs by sulforhodamine B assay
Type: functional
Conditions: SNB-19, 48 h, read-out: GI
In short: as §1
In the case of O=S(=O)(Nc1ccccn1)c1ccc2nc(-c3ccccc3)c(-c3ccccc3)nc2c1, the inhibition of growth at 10 µM is reported as 43.6%.

Tested on: HOP-62
Test: Growth inhibition of human HOP62 cells at 10 uM after 48 hrs by sulforhodamine B assay
Type: functional
Conditions: HOP-62, 48 h, read-out: GI
In short: as §2
Work on O=S(=O)(Nc1ccccn1)c1ccc2nc(-c3ccccc3)c(-c3ccccc3)nc2c1 yielded an inhibition of growth at 10 µM of 22.8%.

Tested on: DU-145
Test: Growth inhibition of human DU145 cells at 10 uM after 48 hrs by sulforhodamine B assay
Type: functional
Conditions: DU-145, 48 h, read-out: GI
In short: as §3
O=S(=O)(Nc1ccccn1)c1ccc2nc(-c3ccccc3)c(-c3ccccc3)nc2c1 showed an inhibition of growth at 10 µM of 37.4%.

Tested on: OVCAR-8
Test: Growth inhibition of human OVCAR8 cells at 10 uM after 48 hrs by sulforhodamine B assay
Type: functional
Conditions: OVCAR-8, 48 h, read-out: GI
In short: as §1
With O=S(=O)(Nc1ccccn1)c1ccc2nc(-c3ccccc3)c(-c3ccccc3)nc2c1 the inhibition of growth at 10 µM was 52.8%.

Tested on: MDA-MB-231
Test: Growth inhibition of human MDA-MB-231 cells at 10 uM after 48 hrs by sulforhodamine B assay
Type: functional
Conditions: MDA-MB-231, 48 h, read-out: GI
In short: as §1
For O=S(=O)(Nc1ccccn1)c1ccc2nc(-c3ccccc3)c(-c3ccccc3)nc2c1, the inhibition of growth at 10 µM was 80.1%.

Tested on: BT-549
Test: Growth inhibition of human BT549 cells at 10 uM after 48 hrs by sulforhodamine B assay
Type: functional
Conditions: BT-549, 48 h, read-out: GI
In short: as §3
In the case of O=S(=O)(Nc1ccccn1)c1ccc2nc(-c3ccccc3)c(-c3ccccc3)nc2c1, the inhibition of growth at 10 µM is reported as 80.2%.

— ChEMBL document CHEMBL2407075, “Sulphonamido-quinoxalines: search for anticancer agent” (Eur J Med Chem, 2013)
